Test results: ChEMBL document CHEMBL2417414, “Total synthesis and biological evaluation of clavaminol-G and its analogs” (Eur J Med Chem, 2013); call rule not given here
Converted amounts (≈) assume the structure as drawn.

How the values were obtained:
A549 = assay: Cytotoxicity against human A549 cells by MTT assay; assay type: functional, cell-based
Outline: (§1)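 MTT assay on ATCC lines: A549 (CCL-185, alveolar adenocarcinoma), HeLa (CCL-2, cervical), MDA-MB-231 (HTB-26) and MCF7 (HTB-22, breast adenocarcinoma). IC50 calculated from absorbance dose–response curves. Values are the average of two independent experiments.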

HeLa = assay: Cytotoxicity against human HeLa cells by MTT assay; assay type: functional, cell-based; outline: as §1
MCF7 = assay: Cytotoxicity against human MCF7 cells by MTT assay; assay type: functional, cell-based; outline: as §1
MDA-MB-231 = assay: Cytotoxicity against human MDA-MB-231 cells by MTT assay; assay type: functional, cell-based; outline: as §1
Pichia kudriavzevii = assay: Antifungal activity against Issatchenkia orientalis MTCC 3020 after 24 hrs by well diffusion method; assay type: functional; conditions: MTCC 3020, 24 h
Outline: (§2)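 MTCC strains spread on Mueller-Hinton agar plates with 0.1 mL of suspension at 1.5 × 10^8 CFU/mL (0.5 McFarland). Neomycin served as the antibacterial control, fluconazole and miconazole as antifungal controls, and DMSO as the negative control. Plates incubated 24 h at 30 °C. MIC was taken as the lowest amount giving an inhibition zone. Duplicates, mean reported.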

Bacillus subtilis = assay: Antibacterial activity against Bacillus subtilis MTCC 121 after 24 hrs by well diffusion method; assay type: functional; conditions: MTCC 121, 24 h; outline: as §2
Staphylococcus aureus [1] = assay: Antibacterial activity against Staphylococcus aureus MTCC 96 after 24 hrs by well diffusion method; assay type: functional; conditions: MTCC 96, 24 h; outline: as §2
Candida albicans [2] = assay: Antifungal activity against Candida albicans MTCC 1637 after 24 hrs by well diffusion method; assay type: functional; conditions: MTCC 1637, 24 h
Outline: (§3)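 Agar well diffusion on Mueller-Hinton agar seeded with 0.1 mL of suspension at 1.5 × 10^8 CFU/mL (0.5 McFarland). Fluconazole and miconazole served as positive controls, DMSO as negative control. Plates incubated 24 h at 30 °C. MIC taken as the lowest amount giving an inhibition zone; duplicates, mean reported.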

Raoultella planticola = assay: Antibacterial activity against Klebsiella planticola MTCC 530 after 24 hrs by well diffusion method; assay type: functional; conditions: MTCC 530, 24 h; outline: as §2
Staphylococcus aureus [3] = assay: Antibacterial activity against Staphylococcus aureus MLS16 MTCC 2940 after 24 hrs by well diffusion method; assay type: functional; conditions: MLS16 MTCC 2940, 24 h; outline: as §2
Candida parapsilosis = assay: Antifungal activity against Candida parapsilosis MTCC 1744 after 24 hrs by well diffusion method; assay type: functional; conditions: Lodderomyces parapsilosis, MTCC 1744, 24 h; outline: as §2
Candida albicans [4] = assay: Antifungal activity against Candida albicans MTCC 3958 after 24 hrs by well diffusion method; assay type: functional; conditions: MTCC 3958, 24 h; outline: as §3
Micrococcus luteus = assay: Antibacterial activity against Micrococcus luteus MTCC 2470 after 24 hrs by well diffusion method; assay type: functional; conditions: MTCC 2470, 24 h; outline: as §2
Escherichia coli = assay: Antibacterial activity against Escherichia coli MTCC 739 after 24 hrs by well diffusion method; assay type: functional; conditions: MTCC 739, 24 h; outline: as §2
Pseudomonas aeruginosa = assay: Antibacterial activity against Pseudomonas aeruginosa MTCC 2453 after 24 hrs by well diffusion method; assay type: functional; conditions: MTCC 2453, 24 h; outline: as §2
Candida albicans [5] = assay: Antifungal activity against Candida albicans MTCC 854 after 24 hrs by well diffusion method; assay type: functional; conditions: MTCC 854, 24 h; outline: as §3
Nakaseomyces glabratus = assay: Antifungal activity against Candida glabrata MTCC 3019 after 24 hrs by well diffusion method; assay type: functional; conditions: MTCC 3019, 24 h; outline: as §2
Candida albicans [6] = assay: Antifungal activity against Candida albicans MTCC 4748 after 24 hrs by well diffusion method; assay type: functional; conditions: MTCC 4748, 24 h; outline: as §3
Candida albicans [7] = assay: Antifungal activity against Candida albicans MTCC 3018 after 24 hrs by well diffusion method; assay type: functional; conditions: MTCC 3018, 24 h; outline: as §3
Candida albicans [8] = assay: Antifungal activity against Candida albicans MTCC 7315 after 24 hrs by well diffusion method; assay type: functional; conditions: MTCC 7315, 24 h; outline: as §3
[Candida] aaseri = Antifungal activity against Candida aaseri MTCC 1962 after 24 hrs by well diffusion method; assay type: functional; conditions: Yamadazyma aaseri, MTCC 1962, 24 h; outline: as §2
Pichia sporocuriosa = assay: Antifungal activity against Issatchenkia hanoiensis MTCC 4755 after 24 hrs by well diffusion method; assay type: functional; conditions: MTCC 4755, 24 h; outline: as §2
Candida albicans [9] = assay: Antifungal activity against Candida albicans MTCC 183 after 24 hrs by well diffusion method; assay type: functional; conditions: MTCC 183, 24 h; outline: as §3
Candida albicans [10] = assay: Antifungal activity against Candida albicans MTCC 3017 after 24 hrs by well diffusion method; assay type: functional; conditions: MTCC 3017, 24 h; outline: as §3
[11] = Homo sapiens, A549, read-out: IC50
[12] = Homo sapiens, HeLa, read-out: IC50
[13] = Homo sapiens, MCF7, read-out: IC50
[14] = Homo sapiens, MDA-MB-231, read-out: IC50

Row | SMILES | IC50 (MCF7; mcf7) | IC50 (MDA-MB-231; mda-mb-231) | MIC (Pichia kudriavzevii) [µg/mL] | IC50 (A549; [11]) [µM] | MIC (Candida albicans [2]) [µg/mL] | IC50 (HeLa; [12]) [µM] | MIC (Candida parapsilosis) [µg/mL] | MIC (Candida albicans [4]) [µg/mL] | IC50 (MCF7; [13]) [µM] | MIC (Candida albicans [5]) [µg/mL] | MIC (Nakaseomyces glabratus) [µg/mL] | IC50 (MDA-MB-231; [14]) [µM] | MIC (Candida albicans [6]) [µg/mL] | MIC (Candida albicans [7]) [µg/mL] | MIC (Candida albicans [8]) [µg/mL] | MIC ([Candida] aaseri) [µg/mL] | MIC (Pichia sporocuriosa) [µg/mL] | MIC (Candida albicans [9]) [µg/mL] | MIC (Candida albicans [10]) [µg/mL] | other results
1 | CCCCCCCCCC(O)CNC(C)=O (stereo not drawn) | Not Active | Not Active |  |  |  |  |  |  |  |  |  |  |  |  |  |  |  |  |  | IC50 (A549; a549): Not Active; IC50 (HeLa; hela): Not Active
2 | CCCCCCCCCC(O)CN (stereo not drawn) |  |  | 18.8 (≈ 100 µM) | 6.78 | 18.8 (≈ 100 µM) | 4.36 | 18.8 (≈ 100 µM) | 18.8 (≈ 100 µM) | 3.88 | 18.8 (≈ 100 µM) | 18.8 (≈ 100 µM) | 4.02 | 18.8 (≈ 100 µM) | 18.8 (≈ 100 µM) | 18.8 (≈ 100 µM) | 18.8 (≈ 100 µM) | 18.8 (≈ 100 µM) | 18.8 (≈ 100 µM) | 18.8 (≈ 100 µM) | MIC (Bacillus subtilis): 18.8 µg/mL (≈ 100 µM); MIC (Staphylococcus aureus [1]): 18.8 µg/mL (≈ 100 µM); MIC (Raoultella planticola): 18.8 µg/mL (≈ 100 µM); MIC (Staphylococcus aureus [3]): 18.8 µg/mL (≈ 100 µM); MIC (Micrococcus luteus): 18.8 µg/mL (≈ 100 µM); MIC (Escherichia coli): 18.8 µg/mL (≈ 100 µM); MIC (Pseudomonas aeruginosa): 18.8 µg/mL (≈ 100 µM)
3 | COC(=O)CCCCCCCCC(O)CN (stereo not drawn) |  |  |  | 7.89 |  | 3.59 |  |  | 10.2 |  |  | 29.8 |  |  |  |  |  |  |  | 
4 | NCC(O)CCCCCCCCC(=O)O (stereo not drawn) | Not Active | Not Active |  |  |  |  |  |  |  |  |  |  |  |  |  |  |  |  |  | IC50 (A549; a549): Not Active; IC50 (HeLa; hela): Not Active
5 | NCC(O)CCCCCCCCCO (stereo not drawn) | Not Active | Not Active |  | 16.2 |  | 8.79 |  |  |  |  |  |  |  |  |  |  |  |  |  | 
6 | COc1cccc2c1C(=O)c1c(O)c3c(c(O)c1C2=O)C[C@@](O)(C(=O)CO)C[C@@H]3O[C@H]1C[C@H](N)[C@H](O)[C@H](C)O1 [DOXORUBICIN] |  |  |  |  |  |  |  |  | 1.05 |  |  | 0.5 |  |  |  |  |  |  |  | 
7 | OC(Cn1cncn1)(Cn1cncn1)c1ccc(F)cc1F [FLUCONAZOLE] |  |  | 150 (≈ 490 µM) |  | 75 (≈ 245 µM) |  | 18.8 (≈ 61.2 µM) | 75 (≈ 245 µM) |  | 37.5 (≈ 122 µM) | 75 (≈ 245 µM) |  | 37.5 (≈ 122 µM) | 37.5 (≈ 122 µM) | 37.5 (≈ 122 µM) | 37.5 (≈ 122 µM) | 75 (≈ 245 µM) | 37.5 (≈ 122 µM) | 75 (≈ 245 µM) | 
8 | Clc1ccc(COC(Cn2ccnc2)c2ccc(Cl)cc2Cl)c(Cl)c1 (stereo not drawn) [MICONAZOLE] |  |  | 9.37 (≈ 22.5 µM) |  | 9.37 (≈ 22.5 µM) |  | 9.37 (≈ 22.5 µM) | 9.37 (≈ 22.5 µM) |  | 9.37 (≈ 22.5 µM) | 9.37 (≈ 22.5 µM) |  | 9.37 (≈ 22.5 µM) | 9.37 (≈ 22.5 µM) | 9.37 (≈ 22.5 µM) | 9.37 (≈ 22.5 µM) | 9.37 (≈ 22.5 µM) | 9.37 (≈ 22.5 µM) | 9.37 (≈ 22.5 µM) | 
